Drawing on ChEMBL document CHEMBL2321812 (J Med Chem, 2013), this text covers IC50, half-life and inhibition for 13 compounds.

The source made the active and inactive calls. The rule behind the calls is not given here.

The target in one series is T1, Tankyrase 1/2 (Homo sapiens, UniProt Q9H2K2+O95271).
T1 sequence (Q9H2K2 whole entry): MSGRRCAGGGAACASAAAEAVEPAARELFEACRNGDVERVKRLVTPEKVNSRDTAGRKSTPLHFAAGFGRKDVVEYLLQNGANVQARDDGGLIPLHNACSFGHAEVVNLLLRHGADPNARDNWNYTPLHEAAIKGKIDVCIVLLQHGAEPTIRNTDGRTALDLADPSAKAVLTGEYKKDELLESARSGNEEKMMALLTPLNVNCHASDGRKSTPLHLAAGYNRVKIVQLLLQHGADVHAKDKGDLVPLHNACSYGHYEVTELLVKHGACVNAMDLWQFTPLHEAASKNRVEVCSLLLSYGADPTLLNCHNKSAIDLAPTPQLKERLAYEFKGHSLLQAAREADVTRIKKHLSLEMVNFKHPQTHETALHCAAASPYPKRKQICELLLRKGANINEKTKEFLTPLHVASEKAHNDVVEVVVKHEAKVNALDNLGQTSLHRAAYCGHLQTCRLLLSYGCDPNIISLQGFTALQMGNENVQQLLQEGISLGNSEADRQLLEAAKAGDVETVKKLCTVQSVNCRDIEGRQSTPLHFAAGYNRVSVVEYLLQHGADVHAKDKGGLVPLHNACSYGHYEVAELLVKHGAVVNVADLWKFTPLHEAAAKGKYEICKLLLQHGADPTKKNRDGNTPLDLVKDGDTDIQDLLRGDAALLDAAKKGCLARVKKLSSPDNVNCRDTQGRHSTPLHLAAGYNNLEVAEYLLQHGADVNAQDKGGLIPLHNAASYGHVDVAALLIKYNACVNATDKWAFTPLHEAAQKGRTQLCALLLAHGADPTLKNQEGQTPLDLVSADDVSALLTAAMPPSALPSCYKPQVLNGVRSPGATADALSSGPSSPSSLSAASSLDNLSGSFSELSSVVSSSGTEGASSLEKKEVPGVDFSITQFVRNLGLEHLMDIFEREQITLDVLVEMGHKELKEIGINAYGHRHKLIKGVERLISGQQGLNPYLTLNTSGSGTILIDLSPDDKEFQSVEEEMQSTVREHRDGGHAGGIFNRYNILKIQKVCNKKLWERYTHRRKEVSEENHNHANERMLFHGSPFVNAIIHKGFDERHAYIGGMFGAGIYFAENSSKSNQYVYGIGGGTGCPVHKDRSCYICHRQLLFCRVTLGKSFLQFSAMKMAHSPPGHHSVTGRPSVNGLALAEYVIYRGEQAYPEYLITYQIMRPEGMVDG
T1 sequence (O95271 whole entry): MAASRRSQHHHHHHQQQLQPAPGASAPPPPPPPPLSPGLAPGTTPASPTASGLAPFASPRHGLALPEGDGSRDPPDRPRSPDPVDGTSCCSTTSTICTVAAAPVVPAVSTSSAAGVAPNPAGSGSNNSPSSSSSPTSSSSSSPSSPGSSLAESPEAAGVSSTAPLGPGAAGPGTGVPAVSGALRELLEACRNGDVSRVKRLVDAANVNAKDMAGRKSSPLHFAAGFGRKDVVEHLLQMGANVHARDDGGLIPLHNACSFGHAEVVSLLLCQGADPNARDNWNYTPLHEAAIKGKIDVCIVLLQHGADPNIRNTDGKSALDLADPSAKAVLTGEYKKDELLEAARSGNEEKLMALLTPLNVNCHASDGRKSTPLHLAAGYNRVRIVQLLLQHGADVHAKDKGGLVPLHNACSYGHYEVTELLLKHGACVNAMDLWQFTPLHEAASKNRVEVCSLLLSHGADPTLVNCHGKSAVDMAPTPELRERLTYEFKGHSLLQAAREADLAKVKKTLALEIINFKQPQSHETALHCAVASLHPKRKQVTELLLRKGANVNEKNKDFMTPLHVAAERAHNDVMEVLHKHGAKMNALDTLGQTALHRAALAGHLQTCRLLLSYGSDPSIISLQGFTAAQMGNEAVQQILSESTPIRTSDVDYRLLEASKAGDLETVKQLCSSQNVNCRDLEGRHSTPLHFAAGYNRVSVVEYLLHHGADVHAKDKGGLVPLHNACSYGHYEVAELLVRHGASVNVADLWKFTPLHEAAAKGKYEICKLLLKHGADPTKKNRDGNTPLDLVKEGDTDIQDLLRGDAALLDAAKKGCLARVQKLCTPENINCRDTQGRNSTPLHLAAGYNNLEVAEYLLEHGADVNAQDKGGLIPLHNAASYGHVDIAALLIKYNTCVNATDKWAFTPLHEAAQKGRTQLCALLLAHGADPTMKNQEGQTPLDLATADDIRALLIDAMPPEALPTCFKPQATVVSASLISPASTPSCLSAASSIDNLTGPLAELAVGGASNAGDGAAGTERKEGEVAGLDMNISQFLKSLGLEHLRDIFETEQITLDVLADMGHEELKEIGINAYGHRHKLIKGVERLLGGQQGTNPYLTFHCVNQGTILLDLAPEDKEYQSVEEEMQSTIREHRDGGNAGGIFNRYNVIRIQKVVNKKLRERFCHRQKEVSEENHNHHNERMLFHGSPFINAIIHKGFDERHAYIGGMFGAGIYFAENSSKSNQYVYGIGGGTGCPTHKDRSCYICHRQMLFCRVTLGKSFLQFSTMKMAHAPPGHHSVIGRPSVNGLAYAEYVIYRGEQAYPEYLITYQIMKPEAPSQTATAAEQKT
Kind of series: Inhibition of TNKS1/2 in HEK293 cells assessed as inhibition of Wnt/beta-catenin pathway after 24 hrs by luciferase reporter gene assay. The series is classed as cell-based.

Series [1] is described as follows: Half life in human liver microsomes. It is filed as ADME, Microsome.
Series [2] concerns the target Tankyrase 1/2 (Homo sapiens) (UniProt Q9H2K2+O95271). Briefly: Inhibition of TNKS1/2 in HEK293 cells assessed as inhibition of Wnt/[…] pathway at 10 uM after 24 hrs by luciferase reporter gene assay. It is filed as cell-based. The essentials: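 ST-Luc/Ren HEK293 cells (stable SuperTOP-Flash, 7× TCF sites) were seeded at 40,000 per well on poly-L-lysine. After 24 h, cells got compound for 24 h in 50% Wnt3a-conditioned medium from L Wnt3a cells. Lysates were read for firefly and Renilla luciferase by dual-luciferase luminescence.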

For series [3], the target named is T2, Poly [ADP-ribose] polymerase tankyrase-2 (Homo sapiens, UniProt Q9H2K2).
T2 sequence (Q9H2K2 whole entry): T1 sequence (Q9H2K2 whole entry)
Briefly: Inhibition of TNKS2 (unknown origin) by NAD+-dependent autopoly(ADP ribosyl)lation assay.

On to `Cc1nnc(SCc2nnc(-c3ccc(Cl)cc3)o2)n1-c1ccccc1Cl`, for which the IC50 at Tankyrase 1/2 stood at 4.5 µM.

Consider `COc1cc(-c2nnc(/C=C/c3nnc(-c4ccc(S(C)(=O)=O)cn4)n3-c3ccccc3Cl)o2)ccn1`, for which the half-life in series [1] came out at 37 min.

As for `N#Cc1ccc(-c2nnc(CSc3nnc(-c4ccncc4)n3-c3ccncc3Cl)o2)cc1`, the inhibition result in series [2] was “inactive”.

Turning to `NCCCOCCCOc1cccc(-c2noc(CSc3nnc(-c4ccncc4)n3-c3ccccc3Cl)n2)c1`, the IC50 at Tankyrase 1/2 turned out to be 3.92 µM.

With `Cc1ccc(-c2nnc(CCc3nnc(-c4ccncc4)n3-c3ccccc3Cl)o2)cc1`, the half-life in series [1] worked out at 7 min.

In the case of `COc1ccc(-n2c(NCc3nc(-c4ccc(C)cc4)no3)nnc2-c2ccncc2)cc1`, the IC50 (on Tankyrase 1/2; in series [3]) was over 10 µM throughout. In series [1], the half-life came to 6.5 min.

Consider `Oc1cc(-c2nnc(/C=C/c3nnc(-c4ccc(F)cc4)n3-c3ccccc3Cl)o2)ccn1`, for which the half-life in series [1] was 128 min.

In the case of `COc1ccc(-n2c(OCc3nc(-c4ccc(C)cc4)no3)nnc2-c2ccncc2)cc1`, the IC50 (at Tankyrase 1/2; in series [3]) was over 10 µM throughout.

Regarding `Cc1cc2nc(CSc3nnc(-c4ccncc4)n3-c3ccccc3Cl)cc(=O)n2cc1C`, in series [1], the half-life was 7 min.

For the compound `N#Cc1ccc(-c2nnc(CSc3nnc(-c4ccncc4)n3-c3ccccc3Cl)o2)cc1`, in series [1], the half-life amounted to 2.4 min.

For the compound `COc1ccc(-n2c(SCc3nc(-c4ccc(C)cc4)no3)nnc2-c2ccncc2)cc1`, the IC50 on Tankyrase 1/2 is 1.01 µM; in series [3], 0.46 µM. For the same compound, the half-life in series [1] was 3 min.

As to `Cc1ccc(-c2noc(CSc3ncc(-c4ccncc4)n3-c3ccccc3C)n2)cc1`, at Tankyrase 1/2, the IC50 was over 10 µM.

Consider `CS(=O)(=O)c1ccc(-c2nnc(SCc3nnc(-c4ccc(Cl)cc4)o3)n2-c2ccccc2Cl)nc1`, for which the half-life in series [1] amounted to 4 min.

For orientation: IC50 means the concentration needed to halve the response being measured. For orientation: half-life means how long it takes for the measured level to halve. Low values mean rapid decline, high ones slow decline.
